From PubChem
Shown are actives, neighbours in structure and some others; about 3.5% of the full set was active somewhere.
MrgX1 antag: human MrgX1 receptor antagonism, primary screen | MRGX1-HEK293 calcium flux, Fluo-4, BAM8-22 antagonism; stronger effect = lower value | hit rate 1.3% among 310,000 | B-score at 10 µM | AID 588676;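 active = calcium-response B-score plate-corrected more than 3 library SD below zero, starting fluorescence within 5 deviations, no agonist response on first addition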;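 note: peak minus trough fluorescence over baseline after final BAM8-22 challenge near maximal dose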
Target sequence (Q96LB2 whole entry, looked up): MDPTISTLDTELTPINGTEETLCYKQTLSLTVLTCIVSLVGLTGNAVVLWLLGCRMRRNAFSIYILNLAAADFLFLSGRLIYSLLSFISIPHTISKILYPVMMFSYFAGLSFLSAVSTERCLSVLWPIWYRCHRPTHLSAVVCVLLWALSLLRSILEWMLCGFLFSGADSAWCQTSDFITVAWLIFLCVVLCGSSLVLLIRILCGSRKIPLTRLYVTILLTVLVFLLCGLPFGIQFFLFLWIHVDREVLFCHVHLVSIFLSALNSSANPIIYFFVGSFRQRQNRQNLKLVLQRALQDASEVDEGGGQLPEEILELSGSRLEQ
MrgX1 agonist: human MrgX1 receptor agonism, primary screen. MrgX1-HEK293 cells, Fluo-4 calcium fluorescence, agonist mode; stronger effect = higher value. AID 588627. B-score at 10 µM. hit rate 0.44% among 310,000. Q96LB2;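 active = calcium response B-score plate-corrected fluorescence ratio at least 3 library SD, with starting fluorescence B-score inside 5 SD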
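System: HEK293 cells stably expressing human MrgX1 receptor; Dosing: test compound in the initial addition of three; Schedule: overnight plating, then 30 min 37 °C plus 30 min room-temperature dye loading; Detection: kinetic calcium dye fluorescence, Fluo-4 NW; Controls: per-plate positive and negative controls for Z′ factor.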
RGS4 act: RGS4 potentiation or activation; HEK293 M3R/inducible RGS4, carbachol calcium flux Fluo4; stronger effect = lower value; B-score at 10 µM; hit rate 0.92% among 310,000; AID 463111;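 active = B-score of the integrated calcium signal more than 4 SD below the library mean, with starting fluorescence not abnormally high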;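 note: negative B-score means reduced calcium response which marks RGS4 activation or potentiation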
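test system = HEK293 cells with stable M3R and inducible RGS4 | schedule = recording 10 s baseline at 1 Hz, 100 s post-agonist | technique = Fluo4-AM (2 µM) calcium-flux fluorescence, kinetic read | measure = Agonist-evoked peak-minus-minimum fluorescence over baseline, integrated ratio, B score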
MrgX1 allo act: allosterically activates human MrgX1 receptor signaling; AID 588675; hit rate 0.63% among 310,000; Q96LB2; MrgX1-HEK293, Fluo-4 calcium flux, FDSS; stronger effect = higher value; B-score at 10 µM;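 active = plate-corrected calcium response at least 3 library SD above typical, normal starting fluorescence, not activating the receptor alone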;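 note: compound read alongside a low EC10 to EC30 dose of BAM8-22 agonist; peak minus trough fluorescence over baseline measured at the second addition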
RGS4 block: human RGS4 inhibition | P49798 | HEK293 M3R/RGS4 inducible, Fluo-4 calcium flux; stronger effect = higher value; triggered by carbachol at its EC20 | B-score at 10 µM | hit rate 0.45% among 310,000 | AID 463165;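 active = B-score, a plate-corrected calcium signal, over three deviations above library mean, with baseline fluorescence within five deviations of library mean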;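 note: RGS4 expression induced by doxycycline in cells with stable M3 receptor; B-score is computed from the integrated fluorescence ratio over baseline after carbachol; higher B-score means a larger calcium signal and so more RGS4 inhibition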
Target sequence (P49798 whole entry, looked up): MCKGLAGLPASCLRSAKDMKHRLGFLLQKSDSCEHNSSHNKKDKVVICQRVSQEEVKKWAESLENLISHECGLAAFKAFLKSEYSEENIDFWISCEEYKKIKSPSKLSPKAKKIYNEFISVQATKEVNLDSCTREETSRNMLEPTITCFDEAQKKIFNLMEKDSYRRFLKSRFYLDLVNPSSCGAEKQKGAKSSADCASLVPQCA
RGS4 block valid: RGS4 inhibitor validation; hit rate 65% among 1,700; calcium response, % at 10 µM; shares compounds with RGS4 block; AID 492999; HEK293 M3R/RGS4, carbachol calcium Fluo-4 fluorescence; carbachol added at its EC20; 0 = buffer wells, 100 = carbachol control;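 active = duplicate-averaged calcium response above the buffer-only control mean plus 5 SD of those controls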;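 note: integrated fluorescence ratio F max minus min over baseline F0; higher response in RGS4-induced cells means RGS4 inhibition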
M3R Ca ctr: counter-screen for RGS4 inhibitors: effect in non-induced cells | hit rate 20% among 1,900 | shares compounds with RGS4 block | AID 493000 | activity (percent), % at 10 µM | HEK293 M3R non-induced, carbachol calcium Fluo-4; submaximal (EC20) carbachol stimulus; buffer wells 0%, carbachol control wells 100%; call rule not given here;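 note: RGS4 induction absent so cells express M3R without RGS4; higher means more calcium signal and flags a non-specific hit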
M3R basal Ca ctr: second counter-screen for RGS4 inhibitors: non-induced cells without carbachol. shares compounds with RGS4 block. HEK293 M3R/RGS4 non-induced, Fluo-4 calcium, no carbachol; normalised: buffer wells 0%, carbachol wells 100%. calcium response (agonist-mode artifact), % at 10 µM. hit rate 22% among 1,900. AID 493001;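 active = duplicate-averaged calcium rise in uninduced cells above buffer wells' mean plus 5 SD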
Hits are given with their value; 0 = inactive; - = no result given.

SMILES	MrgX1 antag	MrgX1 agonist	RGS4 act	MrgX1 allo act	RGS4 block	RGS4 block valid	M3R Ca ctr	M3R basal Ca ctr
O=S(=O)(Nc1ccc(S(=O)(=O)Nc2nccs2)cc1)c1ccc2c(c1)OCCO2	0	0	0	0	0	0	0	0
O=C1NN(c2ccccc2)C(=O)/C1=C\c1cccc(OC(=O)c2cccs2)c1	0	27.1	0	0	20	70.0%	0	0
CCCCC(=O)Nc1ccc2c(c1)nc(CCNC(=O)c1ccco1)n2C	0	0	0	0	0	-	-	-
COc1ccccc1NC(=O)c1cc([N+](=O)[O-])ccc1N1CCOCC1	0	0	0	0	0	-	-	-
CC(C)(C)c1ccc(OCCC(=O)NNC(=O)c2ccncc2)cc1	0	0	0	0	0	-	-	-
CNC[C@H](O)c1ccc(O)c(O)c1	0	38.7	0	0	4.91	31.5%	57.0%	0
Nc1c(-c2cccc(Cl)c2)cnn1-c1cccc(C(F)(F)F)c1	0	0	0	0	0	-	-	-
CCN(C1CCCCC1)S(=O)(=O)CCNC(=O)c1ccccc1	0	0	0	0	0	-	-	-
Cc1cccc(OCC(=O)N/N=C\c2cn(C)c3ccccc23)c1	0	0	0	0	7.28	0	0	0
CC(C)[C@H](NC(=O)c1cc2cc(Cl)ccc2n1C)C(=O)N[C@@H](C(=O)O)c1ccccc1	0	0	0	0	0	-	-	-
COC(=O)c1ccc2[nH]c3c(c2c1)CC(C)CC3 (centres undefined)	0	0	0	0	0	-	-	-
CC(=O)c1cc2ccc(O)cc2oc1=O	0	0	0	0	0	-	-	-
COc1cc(/C=C2/C(=O)NN(c3ccc(F)cc3)C2=O)cc(Cl)c1O	0	30.2	0	0	6.25	14.5%	35.0%	18.0%
Cc1ccc(S(=O)(=O)NC(=O)Nc2ccc(C)cc2C)cc1	0	0	0	0	0	-	-	-
Nc1nn2cc(-c3ccc(Br)cc3)nc2c2ccccc12	0	0	0	0	6.95	10.0%	0	0
CCNc1c(NS(=O)(=O)c2ccc([N+](=O)[O-])cc2)c(=O)oc2ccccc12	0	0	0	0	0	-	-	-
Cc1ccc(S(=O)(=O)/N=C2/NC(=O)/C(=C/c3ccncc3)S2)cc1	0	0	0	0	4.91	16.0%	0	0
Fc1ccccc1CN1CCCC(NC2CCC2)C1 (centres undefined)	0	0	0	0	6.9	8.0%	0	0
CCCCC1=CC2=C(c3ccco3)C(=O)C(C)(OC(=O)c3ccc(OC)cc3)C(=O)C2=CN1c1ccc(OC)cc1 (centres undefined)	0	0	0	0	5.3	7.0%	0	0
CCNC(=O)CC1C(=O)N(c2ccccc2)C(=O)N1CCOC (centres undefined)	0	0	0	0	0	-	-	-
O=C(Nc1cccnc1Cl)C1=NN(c2ccccc2)C(=O)CC1	0	0	0	0	0	-	-	-
O=c1[nH]c(NNC(=S)NCc2ccccc2)nc2c1C1(CCCCC1)Cc1ccccc1-2	0	0	0	0	12.6	30.0%	0	0
O=C(COc1cccc(Br)c1)N/N=C/C(=O)c1ccccc1	0	0	0	0	4.69	8.0%	0	0
O=C(CCN1C(=O)/C(=C\c2cccs2)SC1=S)Nc1ccc(C(=O)O)cc1	0	0	0	0	0	-	-	-
CS(=O)(=O)N1CC2CCCN2c2ccc(C(F)(F)F)cc21 (centres undefined)	0	0	0	0	0	-	-	-
SMILES	MrgX1 antag	MrgX1 agonist	RGS4 act	MrgX1 allo act	RGS4 block	RGS4 block valid	M3R Ca ctr	M3R basal Ca ctr
Cc1cc(Nc2ccc(F)cc2)nc(N)n1	0	0	0	0	0	-	-	-
CCN(CC(=O)NCc1ccc(F)cc1)C(=O)Cc1ccc(OC)cc1	0	0	0	0	0	-	-	-
COc1cnc(-c2ccccn2)nc1Oc1ccc(Cl)c2ccccc12	0	0	0	0	10.4	16.5%	0	0
NNC(=O)COc1ccc(-c2n[nH]c(C(F)(F)F)c2-c2ccc(Br)cc2)c(O)c1	0	0	0	0	8.07	55.5%	61.5%	0
C=CCNC(=S)NNc1nc2c(c(=O)[nH]1)C1(CCCCC1)Cc1ccccc1-2	0	0	0	0	11	34%	0	0
COc1cccc(-c2nc(CS(=O)(=O)CC(=O)NCCCN3CCOCC3)c(C)o2)c1	0	0	0	0	0	-	-	-
Cc1ccccc1/C=C/C(=O)c1ccc([N+](=O)[O-])o1	0	0	0	0	6.65	24.5%	0	0
O=C(CC1Nc2ccccc2NC1=O)Nc1cc(Cl)cc(Cl)c1 (centres undefined)	0	0	0	0	15	24%	0	18%
COc1cc(C2(c3ccc(O)c(OC)c3)C(=O)Nc3c(Br)cc(Br)cc32)ccc1O	0	0	0	0	0	-	0	34.5%
COc1ccccc1-c1cc(-c2ccccc2)nc(SCC(=O)O)c1C#N	0	0	0	0	0	-	-	-
NS(=O)(=O)c1ccc(CCNC(=O)CCC2COc3ccccc3O2)cc1 (centres undefined)	0	0	0	0	0	-	-	-
CCOC(=O)C1CCN(CC(=O)c2c(C)n(C)c3ccc(OC)cc23)CC1	0	0	0	0	4.9	13%	0	0
COc1ccc(N2CC(C(=O)N/N=C/c3cc([N+](=O)[O-])ccc3O)CC2=O)cc1 (centres undefined)	0	0	0	0	5	5.0%	0	0
CC(C)(C)c1ccc(Cn2nnc3c(=O)[nH]c(C4CCN(C(=O)Cc5cccs5)CC4)nc32)cc1	0	0	0	0	5.38	27.0%	0	0
COc1cc2c(cc1OC)-c1cc(Nc3ccccc3)nc(=O)n1CC2	0	0	0	0	0	-	0	93.0%
COc1ccc(N2CC(C(=O)OCC(=O)Nc3cccc(C)c3C)CC2=O)cc1 (centres undefined)	0	0	0	0	0	-	-	-
O=C(Cc1cccc(C(F)(F)F)c1)NCc1cccc(Cl)c1	0	0	0	0	0	-	-	-
CCOC(=O)N1CCc2c(sc3c2c(=O)n(Cc2ccccc2)c(=O)n3Cc2ccccc2F)C1	0	0	0	0	7.3	56%	34%	0
COc1ccc(C(C(=O)NCC2CCCO2)N(Cc2ccccc2)C(=O)CNC(=O)c2ccco2)cc1OC (centres undefined)	0	0	0	0	0	-	-	-
O=C(CSc1nc2[nH]ncc2c(=O)[nH]1)Nc1ccc(Cl)cc1	0	0	0	0	0	-	-	-
